ChEMBL document CHEMBL5154861, “Overcoming Paradoxical Kinase Priming by a Novel MNK1 Inhibitor” (J Med Chem, 2022)
Activity calls are given as the source filed them. The calls are words filed in the database; no cut-off is given here.

What was measured:
[1] = target: T1, MAP kinase-interacting serine/threonine-protein kinase 2 (Homo sapiens, UniProt Q9HBH9); assay: Inhibition of human recombinant full length GST-tagged MNK2 expressed in insect cells assessed as residual activity at 10 uM using S6 peptide as substrate in presence of [gamma-33P]-ATP incubated for 60 mins by radiometric scintillation counting method relative to control
Procedure, shortened: (§1)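 Radiometric 33PanQinase assay at 10 μM compound (final 1% DMSO). The buffer was 70 mM HEPES-NaOH pH 7.5 with 3 mM MgCl2, 3 mM MnCl2, 3 μM orthovanadate, 1.2 mM DTT and 50 μg/mL PEG20000. […] Reactions ran 60 min at 30 °C, were stopped with 2% H3PO4 and read by scintillation. Residual activity was calculated against high/low controls.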
Target sequence in this assay (Q9HBH9 whole entry, looked up): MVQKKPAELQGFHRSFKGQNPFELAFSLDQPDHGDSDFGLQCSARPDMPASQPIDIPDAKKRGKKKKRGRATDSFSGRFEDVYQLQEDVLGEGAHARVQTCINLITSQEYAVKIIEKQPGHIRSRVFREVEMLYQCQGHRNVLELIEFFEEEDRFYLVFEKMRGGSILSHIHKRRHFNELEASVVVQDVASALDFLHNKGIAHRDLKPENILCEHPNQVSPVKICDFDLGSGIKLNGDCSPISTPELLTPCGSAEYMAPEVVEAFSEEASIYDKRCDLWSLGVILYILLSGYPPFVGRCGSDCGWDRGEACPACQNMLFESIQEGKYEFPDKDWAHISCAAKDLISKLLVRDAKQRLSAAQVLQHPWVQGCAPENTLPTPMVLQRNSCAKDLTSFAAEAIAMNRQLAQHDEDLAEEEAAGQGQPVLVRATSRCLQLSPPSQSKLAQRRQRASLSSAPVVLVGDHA

[2] = target: T2, MAP kinase-interacting serine/threonine-protein kinase 1 (Homo sapiens, UniProt Q9BUB5); assay: Inhibition of human recombinant full length GST-tagged MNK1 expressed in baculovirus expression system assessed as residual activity at 10 uM using S6 peptide as substrate in presence of [gamma-33P]-ATP incubated for 60 mins by radiometric scintillation counting method relative to control; procedure, shortened: as §1
Target sequence in this assay (Q9BUB5 whole entry, looked up): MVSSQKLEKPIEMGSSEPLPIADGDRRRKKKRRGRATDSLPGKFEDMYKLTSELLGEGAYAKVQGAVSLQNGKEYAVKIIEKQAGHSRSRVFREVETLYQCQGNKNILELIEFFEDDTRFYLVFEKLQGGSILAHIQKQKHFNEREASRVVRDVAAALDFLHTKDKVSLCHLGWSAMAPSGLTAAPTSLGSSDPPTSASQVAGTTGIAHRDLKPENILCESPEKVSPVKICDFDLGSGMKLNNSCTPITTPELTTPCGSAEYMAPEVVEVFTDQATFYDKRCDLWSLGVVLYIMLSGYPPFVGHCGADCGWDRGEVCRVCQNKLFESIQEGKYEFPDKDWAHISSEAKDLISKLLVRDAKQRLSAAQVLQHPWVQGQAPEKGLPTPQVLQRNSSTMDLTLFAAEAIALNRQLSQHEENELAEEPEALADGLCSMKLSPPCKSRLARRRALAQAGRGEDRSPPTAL

[3] = tested on: IMR-90; assay: Cytotoxicity against human IMR-90 cells assessed as reduction in cell viability at 20 uM measured after 72 hrs by crystal violet staining based assay; assay type: toxicity; conditions: imr-90, 72 h
Procedure, shortened: (§2)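 Cells were seeded at 6000 cells/cm2, and 24 h later were treated with a range of concentrations (DMSO below 0.5%) for 72 h. They were fixed with 4% formaldehyde for 30 min and stained with 0.5% crystal violet for 15 min. Dye was eluted in 15% acetic acid and read as OD at 595 nm. Results are from three independent experiments, reported as SD; GI50 values were derived from the curves.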

[4] = target: Eukaryotic translation initiation factor 4E (Homo sapiens) (UniProt P06730); assay: Inhibition of eIF4E phosphorylation in human MDA-MB-231 cells at 5 to 20 uM pretreated for 3 hrs followed by UV irradiation and recovery for 40 mins with compound by Western blot analysis; assay type: cell-based; conditions: dose 5-20 µM, time 220.0 min
Procedure, shortened: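 MDA-MB-231 cells were pretreated with inhibitor for 3 h and then UV-irradiated. They recovered for 40 min at 37 °C with the inhibitor still present. Total lysates were immunoblotted for phospho-eIF4E and pathway markers (p-MNK1, p-p38, p-HSP27, p-ERK, p-p90RSK).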

[5] = target: T2, MAP kinase-interacting serine/threonine-protein kinase 1; assay: Inhibition of MNK1 in human MDA-MB-231 cells assessed as inhibition of eIF4E phosphorylation at 10 uM by Western blot analysis; assay type: cell-based; conditions: time 0.5-72 hrs, TDE = time-dependent effect
Procedure, shortened: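 MDA-MB-231 cells were exposed to 10 μM inhibitor for various times. Phospho-eIF4E (Ser209) versus total eIF4E was then assessed by immunoblot of total lysates (20–25 μg protein), with ECL detection.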
Target sequence in this assay (Q9BUB5 whole entry, looked up): as above

[6] = target: T3, MAP kinase-interacting serine/threonine-protein kinase 1/2 (Homo sapiens) (UniProt Q9HBH9+Q9BUB5); assay: Inhibition of MNK1/MNK2 in human IMR-90 cells assessed as inhibition of eIF4E phosphorylation incubated for 24 hrs by Western blot analysis; assay type: cell-based; conditions: dose 0.3-10 µM, DDE = dose-dependent effect
[7] = tested on: MDA-MB-231; assay: Cytotoxicity against human MDA-MB-231 cells assessed as reduction in cell viability measured after 72 hrs by crystal violet staining based assay; assay type: functional; conditions: dose 2.5-40 µM, DDE = dose-dependent effect; procedure, shortened: as §2
[8] = tested on: MDA-MB-231; assay: Growth inhibition of human MDA-MB-231 cells measured after 72 hrs by crystal violet staining based assay; assay type: functional; procedure, shortened: as §2
[9] = tested on: IMR-90; assay: Cytotoxicity against human IMR-90 cells assessed as reduction in cell viability measured after 72 hrs by crystal violet staining based assay; assay type: functional; procedure, shortened: as §2
[10] = tested on: MDA-MB-468; assay: Growth inhibition of human MDA-MB-468 cells measured after 72 hrs by crystal violet staining based assay; assay type: functional; procedure, shortened: as §2
[11] = tested on: MCF7; assay: Growth inhibition of human MCF7 cells measured after 72 hrs by crystal violet staining based assay; assay type: functional; procedure, shortened: as §2
[12] = target: T3, MAP kinase-interacting serine/threonine-protein kinase 1/2 (Homo sapiens); assay: Inhibition of MNK1/MNK2 in human MDA-MB-468 cells assessed as inhibition of eIF4E phosphorylation incubated for 24 hrs by Western blot analysis; assay type: cell-based; conditions: dose 0.3-10 µM, DDE = dose-dependent effect
[13] = tested on: IMR-90; assay: Cytotoxicity against human IMR-90 cells assessed as increase in dead cells at 2.5 to 40 uM by Hoechst/propidium iodide staining based microscopic analysis; assay type: toxicity, cell-based; conditions: imr-90, 40 µM, dose 2.5-40 µM
Procedure, shortened: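 Cells were grown and treated for 72 h as in the crystal violet assay, with cisplatin and DMSO as controls. Before fixation, PI (2.5 μM) and Hoechst (0.05 mg/mL) were added to the medium for 30 min. At least 100 cells per condition were counted microscopically, and PI-positive cells were scored as a percentage of Hoechst-positive cells. Three independent experiments were done.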

[14] = target: T3, MAP kinase-interacting serine/threonine-protein kinase 1/2 (Homo sapiens); assay: Inhibition of MNK1/MNK2 in human MDA-MB-231 cells assessed as reduction in eIF4E phosphorylation incubated for 24 hrs by Western blot analysis; assay type: cell-based; conditions: dose 0.3-10 µM, DDE = dose-dependent effect
Procedure, shortened: (§3)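 MDA-MB-231 cells, grown in DMEM with 10% heat-inactivated FBS and pen/strep at 37 °C and 5% CO2, were seeded at 6000 cells/cm2 24 h before a 24 h inhibitor exposure. DMSO was kept below 0.5% as the vehicle control. Total lysates (RIPA-type buffer with phosphatase/protease inhibitors, 20–25 μg) were immunoblotted with phospho- and total antibodies at 1:1000, using ECL detection.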

[15] = tested on: MDA-MB-231; assay: Cytotoxicity against human MDA-MB-231 cells assessed as reduction in cell viability at 20 uM measured after 72 hrs by crystal violet staining based assay relative to control; assay type: functional; procedure, shortened: as §2
[16] = target: T3, MAP kinase-interacting serine/threonine-protein kinase 1/2 (Homo sapiens); assay: Inhibition of MNK1/MNK2 in human MCF7 cells assessed as inhibition of eIF4E phosphorylation incubated for 24 hrs by Western blot analysis; assay type: cell-based; conditions: dose 0.3-10 µM, DDE = dose-dependent effect
[17] = target: T3, MAP kinase-interacting serine/threonine-protein kinase 1/2 (Homo sapiens); assay: Inhibition of MNK1/MNK2 in human MDA-MB-231 cells assessed as inhibition of eIF4E phosphorylation at 20 uM incubated for 24 hrs by Western blot analysis; assay type: cell-based; procedure, shortened: as §3
[18] = target: T1, MAP kinase-interacting serine/threonine-protein kinase 2; assay: Inhibition of human recombinant full length GST-tagged MNK2 expressed in insect cells using S6 peptide as substrate in presence of [gamma-33P]-ATP incubated for 60 mins by radiometric scintillation counting method
Procedure, shortened: (§4)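 Ten compound concentrations from 5 × 10–5 to 1.5 × 10–9 M were tested, and residual activity was calculated from cpm relative to high and low controls.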
Target sequence in this assay (Q9HBH9 whole entry): as the sequence (Q9HBH9 whole entry, looked up) above

[19] = species: Homo sapiens; assay: Selectivity ratio of IC50 for inhibition of human recombinant full length GST-tagged MNK2 to IC50 for inhibition of human recombinant full length GST-tagged MNK1; procedure, shortened: as §4
[20] = target: T2, MAP kinase-interacting serine/threonine-protein kinase 1; assay: Inhibition of human recombinant full length GST-tagged MNK1 expressed in baculovirus expression system using S6 peptide as substrate in presence of [gamma-33P]-ATP incubated for 60 mins by radiometric scintillation counting method; procedure, shortened: as §4
Target sequence in this assay (Q9BUB5 whole entry): as the sequence (Q9BUB5 whole entry, looked up) above

[21] = target: T2, MAP kinase-interacting serine/threonine-protein kinase 1; assay: Activation of MNK1 in human MDA-MB-231 cells assessed as increase in MNK1 phosphorylation at T209/T214 residues at 1.6 to 100 uM incubated for 24 hrs by Western blot analysis; assay type: cell-based; conditions: filed as activator, dose 1.6-100 µM; procedure, shortened: as §3
Target sequence in this assay (Q9BUB5 whole entry, looked up): as above

[22] = tested on: HEK293; assay: Potentiation of MNK1/eIF4E interaction in HEK293 cells assessed as increase in MNK1 phosphorylation at T209/T214 residues at 100 nM preincubated for 24 hrs followed by UV irradiation and recovery for 40 mins by immunoprecipitation based Western blot assay; assay type: cell-based; conditions: Homo sapiens, filed as activator, in the assay text read “MNK1/eIF4G interaction” for “MNK1/eIF4E interaction”
Procedure, shortened: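 HEK-293 cells were exposed to DMSO or inhibitor (100 nM) for 24 h, irradiated with UV at 60 J/m2 and recovered for 40 min at 37 °C. Endogenous eIF4G was immunoprecipitated from about 2 mg of precleared NP-40 lysate on protein A beads overnight at 4 °C. The IP and input were immunoblotted for MNK1 and p-MNK1.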

[23] = target: T2, MAP kinase-interacting serine/threonine-protein kinase 1; assay: Activation of MNK1 in human MDA-MB-231 cells assessed as increase in ERK expression at 25 to 100 uM incubated for 24 hrs by Western blot analysis; assay type: cell-based; conditions: filed as activator, dose 25-100 µM; procedure, shortened: as §3
Target sequence in this assay (Q9BUB5 whole entry, looked up): as above

Sequence of Eukaryotic translation initiation factor 4E (Homo sapiens) (P06730 whole entry): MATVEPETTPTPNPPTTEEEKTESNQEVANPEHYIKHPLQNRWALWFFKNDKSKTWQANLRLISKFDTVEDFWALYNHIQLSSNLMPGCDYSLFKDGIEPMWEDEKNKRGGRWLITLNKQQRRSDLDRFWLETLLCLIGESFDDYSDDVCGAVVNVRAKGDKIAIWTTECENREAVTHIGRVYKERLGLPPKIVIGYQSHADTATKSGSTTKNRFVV

Row | SMILES | Activity [1] | Activity [2] | also measured
1 | Cn1nc(N)c2c(-c3ccccc3)cc(-c3ccccc3)nc21 | 117% | 80% | 
2 | COc1ccc(-c2cc(-c3ccccc3OC)nc3[nH]nc(N)c23)cc1 | 109% | 63% | 
3 | Nc1n[nH]c2nc(-c3ccccc3)cc(-c3ccccc3)c12 | 52% | 14% | Activity [3]: Non-Toxic; inhibition [4]: Active; inhibition [5]: Tde; inhibition [6]: Dde; Activity [7]: Dde; GI50 [8]: 15.1 µM; GI50 [9]: > 40 µM; GI50 [10]: 14.5 µM; GI50 [11]: 8.46 µM; inhibition [12]: Dde; Activity [13]: Non-Toxic; inhibition [14]: Dde; Activity [15]: 60%; inhibition [16]: Dde; inhibition [17]: Active
4 | COc1ccc(-c2cc(-c3ccccc3)nc3[nH]nc(N)c23)cc1 | 74% | 25% | 
5 | COc1ccc(-c2cc(-c3cccc(OC)c3)nc3[nH]nc(N)c23)cc1 | 92% | 41% | 
6 | Nc1n[nH]c2nc(-c3ccccc3)cc(-c3ccc(F)cc3)c12 | 62% | 31% | IC50 [18]: 4.1 µM; Ratio IC50 [19]: 4; inhibition [14]: Dde; IC50 [20]: 1.3 µM
7 | Nc1c2cc(-c3c(Cl)cccc3Cl)c(Cl)nc2nn1-c1ccccc1 | 99% | 97% | 
8 | COc1cccc(-c2cc(-c3ccc(F)cc3)c3c(N)n[nH]c3n2)c1 | 82% | 51% | 
9 | Nc1c2c(-c3ccccc3)c(Cl)c(Cl)nc2nn1-c1ccccc1 | 102% | 103% | 
10 | Cc1cc(Nc2cc(N)ncn2)c(=O)n2c1C(=O)NC21CCCCC1 |  |  | Activity [21]: Active; Activity [22]: Active; Activity [23]: Active
11 | Nc1n[nH]c2ncccc12 | 102% | 95% | 
12 | COc1cccc(-c2cc(-c3ccccc3)c3c(N)n[nH]c3n2)c1 | 74% | 38% | IC50 [18]: 22 µM; Ratio IC50 [19]: 4; inhibition [14]: Dde; IC50 [20]: 4.2 µM

The next lines start with results.

Row | Activity [1] | Activity [2] | SMILES | also measured
13 | 145% | 102% | COc1ccc(-c2cc(-c3ccccc3)nc3c2c(N)nn3C)cc1 | 
14 | 123% | 61% | COc1ccccc1-c1cc(-c2ccc(C)cc2)c2c(N)n[nH]c2n1 | 
15 | 82% | 45% | COc1ccc(-c2cc(-c3ccc(C)cc3)c3c(N)n[nH]c3n2)cc1 | 
16 | 95% | 106% | Cn1nc(N)c2cccnc21 | 
17 | 154% | 94% | COc1ccc(-c2cc(-c3ccc(OC)cc3)c3c(N)nn(C)c3n2)cc1 | 
18 | 101% | 60% | COc1ccc(-c2cc(-c3ccc(OC)cc3)c3c(N)n[nH]c3n2)cc1 | 
